Experiment [1] deals with MDA-MB-231. Kind of experiment: Beta tubulin alkylation activity in MDA-MB-231 cells. It counts as functional, Homo sapiens. On the set-up: concentration or dose not given beside the values. A digest of the protocol: (§1)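 MDA-MB-231 cells (~5 × 10^6), exponentially growing, exposed to 30 μM compound for 24 h at 37 °C. Lysed in Laemmli buffer, run on 10% SDS-PAGE, immunoblotted with anti-β-tubulin (TUB 2.1, 1:500) and peroxidase anti-mouse secondary, ECL detection. Normal and alkylated band densities integrated to give % alkylated β-tubulin. Representative of three experiments.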

In experiment [2] the test system is K562. The experiment can be described thus: Dose required to inhibit cell growth was determined against K562 cell line of chronic myelogenous leukemia. Conditions: Homo sapiens. It counts as functional, cell-based. A digest of the protocol:
(§2)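 Alamar Blue growth assay. (1–5) × 10^3 cells per well preincubated 24 h, then exposed to increasing drug concentrations for 72 h at 37 °C. Medium replaced with PBS containing 20% Alamar Blue, fluorescence read at 485/590 nm. IC50 is the dose inhibiting growth by 50%.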

Experiment [3] has as its system HT-29. Kind of experiment: Dose required to inhibit cell growth was determined against HT-29 cell line of human adenocarcinoma. Format: functional, cell-based. A digest of the protocol: as §2
Experiment [4] concerns LoVo. Kind of experiment: Dose required to inhibit cell growth was determined against LoVo cell line a human colon adenocarcinoma; NA= Not active represents IC50 >400 uM. It counts as functional, cell-based. The gist of the method: (§3)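 Alamar Blue growth-inhibition assay. Cells ((1–5) × 10³ per well) were preincubated for 24 h, then exposed to increasing drug concentrations for 72 h at 37 °C. Alamar Blue (20%) was added and fluorescence read at ex 485 / em 590 nm. IC50 is the dose inhibiting growth by 50%. Means of ≥3 independent determinations.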

Experiment [5] deals with L1210. The experiment can be described thus: Dose required to inhibit cell growth was determined against L1210 cell line of murine lymphocytotic leukemia. It counts as functional, cell-based. Conditions: Mus musculus. The gist of the method: as §2
For experiment [6], the system named is MDA-MB-231. Kind of experiment: Dose required to inhibit cell growth was determined against MDA-MB-231 cell line of human non-hormone dependent breast carcinoma. Format: functional, cell-based. The gist of the method: as §2
For experiment [7], the system named is P388. Kind of experiment: Dose required to inhibit cell growth was determined against P388D1 cell line of murine lymphocytotic leukemia; NA= Not active represents IC50 >400 uM. It counts as functional, cell-based. Particulars: Mus musculus. A digest of the protocol:
as §3

Experiment [8] in a line: Alkylating activity using 4-(4-nitrobenzyl)-pyridine(NBP) colorimetric assay.
Experiment [9] concerns MDA-MB-231. The experiment can be described thus: Beta tubulin alkylation activity in MDA-MB-231 cells; not determined. Format: functional, Homo sapiens. The gist of the method:
as §1

Experiment [10] concerns MDA-MB-231. Kind of experiment: Dose required to inhibit cell growth was determined against MDA-MB-231 cell line of human non-hormone dependent breast carcinoma; Not active represents IC50 >400 uM. Format: functional, cell-based. A digest of the protocol: as §3
Experiment [11] concerns CHO. The experiment can be described thus: Dose required to inhibit cell growth was determined against CHO cell line; Not active represents IC50 >400 uM. It counts as functional, cell-based. Conditions: Cricetulus griseus. The gist of the method:
as §3

The subject of experiment [12] is P388. The experiment can be described thus: Dose required to inhibit cell growth was determined against P388D1 cell line of murine lymphocytotic leukemia. Format: functional, cell-based. Particulars: Mus musculus. The gist of the method: as §2
The test system of experiment [13] is MDA-MB-231. The experiment can be described thus: DNA damages caused in MDA-MB-231 cells after 2 hr exposure to a concentration of 400 uM. Format: functional. A digest of the protocol: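 Growing MDA-MB-231 cells held 2 h at 37 °C in medium with or without 400 μM compound. Cells washed in cold PBS and lysed in Tris/SDS/EDTA/deferoxamine/proteinase K buffer. DNA isolated by salting out, then 3'-end labeled by T4 DNA polymerase nucleotide exchange. Incorporated radioactivity measured by dot filtration, expressed as dCps exchanged/ng DNA. Means ± SD, ≥3 determinations.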

Experiment [14] in a line: Alkylating activity by using 4-(4-nitrobenzyl)-pyridine(NBP) colorimetric assay. The gist of the method: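 NBP colorimetric assay. Drug at 400 nmol/mL in ethanol was mixed with 10% NBP in ethanol and 50 mM sodium acetate pH 4.3, then heated at 80 °C for 60, 90, 120 or 150 min. Samples were chilled and basified with KOH/ethanol, and A570 was read against a drug-free blank. The alkylation rate (A570/min) is the slope of a linear regression of absorbance vs time. Mean ± SD of ≥3 independent experiments.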

The subject of experiment [15] is LoVo. Kind of experiment: Dose to inhibit cell growth determined against LoVo cell line of human adenocarcinoma. Format: functional, cell-based. A digest of the protocol:
as §2

For experiment [16], the system named is CHO. The experiment can be described thus: Dose required to inhibit cell growth was determined against CHO cell line. Particulars: Cricetulus griseus. Format: functional, cell-based. The gist of the method:
as §2

We go through three molecules from ChEMBL document CHEMBL1134792, “Antimitotic antitumor agents: synthesis, structure-activity relationships, and biological characterization of N-aryl-N'-(2-chloroethyl)ureas as new selective alkylating agents” (J Med Chem, 2001).

Each structure is given as a SMILES string. pIC50: −log10 of the molar value. The source made the active and inactive calls. No cut-off for these calls is given here.

Broadly, the pIC50 is the negative decadic logarithm of the IC50, by convention in mol/L.

For the molecule `O=C(NCCCl)Nc1ccccc1`, the Activity in experiment [1] stood at 0%. For the same molecule, the pIC50 is < 4.00 in experiment [2], < 4.00 in [3], 4.24 in experiment [5] and 3.85 in [6]. For the same molecule, the NA entry in [4] and in experiment [7] was “inactive” each time.

As for `CCNC(=O)Nc1ccc(C(C)(C)C)cc1`, the Activity in experiment [8] worked out at 0.07; in [9], 0. The pIC50 in [2] and in [3] was 4.08 in each case. The NA result in experiment [10] and in experiment [11] was “inactive” throughout.

Consider `O=C(NCCCl)Nc1ccc2c(c1)CCC2`, for which the pIC50 in experiment [12] is 5.14; in experiment [2], 5.26; in experiment [3], 5.00; in [5], 5.30; in experiment [6], 5.00; in experiment [15], 5.29. Besides, the pIC50 in experiment [16] is 5.00. The Activity was determined as 43% in experiment [1] and 3.5 A570 min-1 in experiment [14]. Besides, the DNA damage in experiment [13] was 2.37 10e7 exchanged dCps (ng of DNA).
